Molecules are shown by their SMILES.

Data set [1] relates to Mus musculus. The data set is described as follows: Maximum tolerated dose was determined for compound administered intraperitoneally in C3H/He mice. The format is functional. An outline of the steps:
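Female C3H/He mice, 8–12 weeks old, bearing KHT sarcoma. Given ip within 10 min, 0.5 mL/25 g (1 mL/25 g if solubility-limited). Escalating single doses to groups of 2–3 mice; MTD is the highest dose without severe or persistent clinical signs or death within 24 h.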

The test system of data set [2] is V79. Kind of data set: Concentration which reduced survival to 1% following incubation 3 hours with V79 mammalian cells under aerobic (Cair) conditions. Type of data set: functional, cell-based. As to conditions: Cricetulus griseus. An outline of the steps: (§1)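 Chinese hamster V79-379A cells, 1.5 × 10⁶ per glass bottle, grown to confluency over 48 h. Exposed for 3 h at 37 °C to a range of agent concentrations in growth medium (pH 7.4), under aerobic or hypoxic conditions. Cells then trypsinized, diluted and plated for colony formation. The ratio is aerobic over hypoxic concentration.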

Data set [3] relates to V79. The data set is described as follows: Concentration which reduced survival to 1% following incubation 3 hours with V79 mammalian cells under hypoxic (Cnitrogen) conditions. Type of data set: functional, cell-based. As to conditions: Cricetulus griseus. In outline:
as §1

The nature of data set [4]: Ratio of concentration which reduced V79 cell survival to 1% under aerobic conditions to that of hypoxic conditions. Type of data set: functional. An outline of the steps:
as §1

Data set [5] can be described thus: Half-life at pH of 5.5-6.0 at 23 degree Centigrade. To be noted: pH 5.5. Type of data set: ADME. An outline of the steps:
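Agent (0.2–0.5 mM) incubated in PBS, with or without NaHCO₃ (24–107 mM), pH adjusted right after preparation, at 23 °C. Aliquots taken over time and checked for loss by isocratic HPLC on a CN column, UV at 313 nm. Mobile phase was 10–25% methanol in 10 mM KH₂PO₄, pH 3.0.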

Data set [6] is described as follows: Half-life at pH of 7.0 at 4 degree Centigrade. Type of data set: ADME. As to conditions: pH 7. In outline:
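Agent (0.2–0.5 mM) incubated in PBS at pH 7.0 and 4 °C, with pH adjusted right after the solution was made. Aliquots taken at set times were analysed by isocratic HPLC on a CN column, with UV detection at 313 nm. Mobile phase was 10–25% methanol in 10 mM KH2PO4, pH 3.0, at 2 mL min⁻¹. Half-life came from loss of parent compound.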

Data set [7] is described as follows: Half-life at pH of 5.5-6.0 at 4 degree Centigrade. To be noted: pH 5.5-6.0.
The test system of data set [8] is Mus musculus. The data set is described as follows: Maximum tolerated dose was determined for compound administered intraperitoneally as a suspension in arachis oil in C3H/He mice. The format is functional.

Consider `O=[N+]([O-])c1nccn1CC(O)CN1CC1` (centres undefined), for which the MTD with Mus musculus [1] is 0.4 mM/kg. For the same molecule, the Concentration in the data set with V79 [2] was determined as 0.3 mM; in the data set on V79 [3], 0.003 mM. Further, the Ratio in data set [4] turned out to be 100.
With `Cl.O=[N+]([O-])c1nccn1CC(O)CNCCCl` (centres undefined), the half-life (as a rule, the time needed for the level to fall by half in the phase considered) in data set [5] is above 300 min; in data set [6], around 280 min. In addition, the MTD with Mus musculus [1] came out at 1.5 mM/kg. In addition, the figures for the Concentration in the data set on V79 [2] and with V79 [3] were 5 mM and 0.35 mM, respectively. Further, in data set [4], the Ratio is reported as 14.3.
As for `CC(C)(CCl)NCC(O)Cn1ccnc1[N+](=O)[O-].Cl` (centres undefined), in the data set on Mus musculus [1], the MTD was found to be 0.8 mM/kg. Besides, in data set [7], the half-life is 76 min.
With `CC1(C)N(CC(O)Cn2ccnc2[N+](=O)[O-])C1(C)C` (centres undefined), in the data set with Mus musculus [8], the MTD stood at 1.5 mM/kg.
As to `Br.CC(C)(Br)C(C)(C)NCC(O)Cn1ccnc1[N+](=O)[O-]` (centres undefined), in the data set on Mus musculus [1], the MTD worked out at 0.7 mM/kg. Besides, in data set [7], the half-life was below 2 min.
Turning to `CC(C)(Cl)C(C)(C)NCC(O)Cn1ccnc1[N+](=O)[O-].Cl` (centres undefined), the MTD with Mus musculus [1] amounted to 1.3 mM/kg. The molecule further showed a half-life in data set [7] below 2 min.
For `Cl.F.O=[N+]([O-])c1nccn1CC(O)CNCCF` (centres undefined), the Concentration with V79 [2] stood at 35 mM; in the data set on V79 [3] it was 2.5 mM. In addition, in data set [4], the Ratio is listed as 14.
On to `I.O=[N+]([O-])c1nccn1CC(O)CNCCI` (centres undefined), for which the figures for the Concentration in the data set on V79 [2] and in the data set on V79 [3] were 2.4 mM and 0.08 mM, respectively. Besides, the Ratio in data set [4] amounted to 30.
As to `CCNCC(O)Cn1ccnc1[N+](=O)[O-]` (centres undefined), in the data set on Mus musculus [1], the MTD amounted to 3.9 mM/kg.
On to `Br.C[C@@H](Br)[C@@H](C)NCC(O)Cn1ccnc1[N+](=O)[O-]` (some centres undefined), for which, in data set [6], the half-life was determined as 30 min. The MTD in the data set with Mus musculus [1] was determined as 1 mM/kg.
In the case of `Br.O=[N+]([O-])c1nccn1CC(O)CNCCBr` (centres undefined), in data set [5], the half-life was determined as 30 min. The molecule further yielded an MTD in the data set on Mus musculus [1] of 1 mM/kg. The figures for the Concentration with V79 [2] and in the data set with V79 [3] were 2.3 mM and 0.09 mM, respectively. The Ratio in data set [4] was determined as 25.5.
Regarding `Br.CC(C)(CBr)NCC(O)Cn1ccnc1[N+](=O)[O-]` (centres undefined), the MTD in the data set with Mus musculus [1] came to 1 mM/kg. Moreover, the half-life in data set [7] is below 5 min.
As to `C[C@@H](Cl)[C@@H](C)NCC(O)Cn1ccnc1[N+](=O)[O-].Cl` (some centres undefined), in data set [5], the half-life is 120 min. This molecule gave an MTD with Mus musculus [1] of 3 mM/kg.
With `O=[N+]([O-])c1nccn1CC(O)CNCCO` (centres undefined), the Concentration came out at 70 mM in the data set on V79 [2] and 3.5 mM in the data set on V79 [3]. In addition, the Ratio in data set [4] is listed as 20.
In the case of `C[C@@H]1[C@H](C)N1CC(O)Cn1ccnc1[N+](=O)[O-]` (some centres undefined), the MTD in the data set on Mus musculus [1] came out at 3 mM/kg.

For the origin of these results see ChEMBL document CHEMBL1124918, “Synthesis and evaluation of alpha-[[(2-haloethyl)amino]methyl]-2- nitro-1H-imidazole-1-ethanols as prodrugs of alpha-[(1-aziridinyl)methyl]-2- nitro-1H-imidazole-1-ethanol (RSU-1069) and its analogues which are radiosensitizers and bioreductively activated cytotoxins” (J Med Chem, 1990).
